Active and inactive are the calls of the source. No cut-off for these calls is given here.
Assays:
BGC-823 = test: Cytotoxicity against human BGC-823 cells measured after 24 to 72 hrs by MTT assay; format: functional, cell-based
Outline: (§1)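 Cells were grown in RPMI 1640 with 10% FBS and penicillin/streptomycin at 37 °C, 5% CO2. They were seeded at 1×10^4 cells/well and allowed to attach for 24 h. Compounds at various concentrations were then applied for 24, 48 or 72 h (DMSO below 1.25%). MTT (5.0 mg/mL) was added 3 h before the end, formazan was dissolved in DMSO and OD was read at 570 nm. Doxorubicin served as reference. Data are mean ± SD, n=3.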

SW480 = test: Cytotoxicity against human SW480 cells measured after 24 to 72 hrs by MTT assay; format: functional, cell-based; outline: as §1
MCF7 = test: Cytotoxicity against human MCF7 cells measured after 24 to 72 hrs by MTT assay; format: functional, cell-based; outline: as §1
HeLa = test: Cytotoxicity against human HeLa cells measured after 24 to 72 hrs by MTT assay; format: functional, cell-based; outline: as §1
A549 = test: Cytotoxicity against human A549 cells measured after 24 to 72 hrs by MTT assay; format: functional, cell-based; outline: as §1
[1] = Antioxidant activity assessed as DPPH radical scavenging activity incubated for 30 mins under dark condition relative to control; format: functional; design: concentration or dose not given beside the values
Outline: (§2)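 Compounds at a range of concentrations were mixed with DPPH solution and kept 30 min in the dark. Absorbance was read at 517 nm. % activity = [(control A − sample A)/control A] × 100. Vitamin C and ebselen served as positive controls and DMSO as the negative control. Fold is expressed relative to vitamin C (set as 1). Values are mean ± SD of three independent experiments.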

DNA = test: Induction of bleomycin-dependent DNA (unknown origin) damage assessed as absorbance at 0.1 mg/ml measured after 1 hr; format: nucleic-acid assay
Outline: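 The bleomycin-iron/DNA mixture was incubated at 37 °C for 1 h and stopped with 0.1 M EDTA. Colour was developed with 1% TBA plus 25% HCl at 80 °C for 30 min. After ice cooling, DNA damage was read as the increase in absorbance at 532 nm. L-ascorbic acid served as the positive control.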

[2] = Antioxidant activity assessed as glutathione peroxidase-like activity at 41 mM measured over 3 mins; format: functional
Outline: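 GPx-like rate measured from GSH/glutathione reductase/NADPH coupling in 50 mM phosphate buffer with 0.1% Triton X-100. The compound was added from a 41 mM solution, and the reaction was started with H2O2 (0.8 mM). A340 was followed for 3 min and expressed as ΔA/min. Values were corrected for the H2O2 + GSH background, and for the compound's own absorbance if coloured. Ebselen (41 mM) served as reference.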

[3] = biological target: T1, Thioredoxin reductase 1, cytoplasmic (Rattus norvegicus, UniProt O89049); test: Inhibition of rat TrxR1 using DTNB as substrate preincubated for 15 mins followed by substrate addition and measured for 20 mins by colorimetric method
T1 sequence (O89049 whole entry): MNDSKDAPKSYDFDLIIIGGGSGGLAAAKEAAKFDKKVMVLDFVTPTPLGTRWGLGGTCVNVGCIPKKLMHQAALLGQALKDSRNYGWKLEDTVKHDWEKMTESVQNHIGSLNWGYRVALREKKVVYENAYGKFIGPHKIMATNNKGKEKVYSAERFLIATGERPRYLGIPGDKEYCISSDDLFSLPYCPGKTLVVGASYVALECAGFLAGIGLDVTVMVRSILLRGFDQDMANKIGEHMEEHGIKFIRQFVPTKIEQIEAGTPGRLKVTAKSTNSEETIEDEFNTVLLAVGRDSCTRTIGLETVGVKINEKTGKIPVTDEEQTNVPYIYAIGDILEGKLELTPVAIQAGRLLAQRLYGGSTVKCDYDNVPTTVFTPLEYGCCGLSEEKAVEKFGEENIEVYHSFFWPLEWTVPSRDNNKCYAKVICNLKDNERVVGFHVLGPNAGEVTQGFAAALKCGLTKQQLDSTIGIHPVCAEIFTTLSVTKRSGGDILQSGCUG
Outline: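 Rat TrxR1 (5 nM) was used in 100 mM potassium phosphate pH 7.0 with 1 mM EDTA, 0.1 mg/ml BSA and 0.2 mM NADPH. […] DTNB was then added and the A412 increase was monitored for 20 min.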

[4] = Potency index, ratio of test compound to vitamin C antioxidant activity assessed as DPPH radical scavenging activity incubated for 30 mins under dark condition; format: functional; outline: as §2

Cc1cccc(Nc2ccccc2C(=O)NCc2ccc(-n3[se]c4ccccc4c3=O)cc2)c1C
IC50 (BGC-823): 3.4 µM | IC50 (SW480): 4.5 µM | IC50 (MCF7): 4.2 µM | IC50 (HeLa): 3.8 µM | IC50 (A549): 3.6 µM | inhibition [1]: 54.3% | Activity (DNA): 72.4 | Activity [2]: Active | EC50 [3]: 14.3 µM | Ratio [4]: 0.5

COc1ccc2cc(C(C)C(=O)NCc3ccc(-n4[se]c5ccccc5c4=O)cc3)ccc2c1 (stereo not drawn)
IC50 (BGC-823): 13.5 µM | IC50 (SW480): 7.4 µM | IC50 (MCF7): 13.8 µM | IC50 (HeLa): 9.7 µM | IC50 (A549): 11.4 µM | inhibition [1]: 68.6% | Activity (DNA): 82.8 | Activity [2]: Active | EC50 [3]: 14.6 µM | Ratio [4]: 0.7

COc1ccc2cc(C(C)C(=O)NCCn3[se]c4ccccc4c3=O)ccc2c1 (stereo not drawn)
IC50 (BGC-823): 13.5 µM | IC50 (SW480): 15.7 µM | IC50 (MCF7): 16.5 µM | IC50 (HeLa): 8.8 µM | IC50 (A549): 14.7 µM | inhibition [1]: 28.6% | Activity (DNA): 123 | Activity [2]: Active | EC50 [3]: 28.4 µM | Ratio [4]: 0.3

COc1ccc2c(c1)c(CC(=O)NCc1ccc(-n3[se]c4ccccc4c3=O)cc1)c(C)n2C(=O)c1ccc(Cl)cc1
IC50 (BGC-823): 9.2 µM | IC50 (SW480): 7.5 µM | IC50 (MCF7): 11.3 µM | IC50 (HeLa): 14.3 µM | IC50 (A549): 10.3 µM | inhibition [1]: 78.7% | Activity (DNA): 101 | Activity [2]: Active | EC50 [3]: 15.7 µM | Ratio [4]: 0.8

CC(C(=O)NCCn1[se]c2ccccc2c1=O)c1ccc(-c2ccccc2)c(F)c1 (stereo not drawn)
IC50 (BGC-823): 9.5 µM | IC50 (SW480): 11.3 µM | IC50 (MCF7): 14.9 µM | IC50 (HeLa): 10.4 µM | IC50 (A549): 13.6 µM | inhibition [1]: 42.5% | Activity (DNA): 85.7 | Activity [2]: Active | EC50 [3]: 28.5 µM | Ratio [4]: 0.4

CC(C)Cc1ccc(C(C)C(=O)O)cc1 (stereo not drawn) [IBUPROFEN]
IC50 (BGC-823): > 50 µM | IC50 (SW480): > 50 µM | IC50 (MCF7): > 50 µM | IC50 (HeLa): > 50 µM | IC50 (A549): > 50 µM

C=C(C(=O)NCCn1[se]c2ccccc2c1=O)c1ccc(CC(C)C)cc1
IC50 (BGC-823): 12.5 µM | IC50 (SW480): 11.4 µM | IC50 (MCF7): 15.7 µM | IC50 (HeLa): 10.6 µM | IC50 (A549): 9.4 µM | inhibition [1]: 33.5% | Activity (DNA): 68.4 | Activity [2]: Active | EC50 [3]: 23.5 µM | Ratio [4]: 0.3

O=c1c2ccccc2[se]n1-c1ccccc1 [EBSELEN]
IC50 (BGC-823): > 50 µM | IC50 (SW480): > 50 µM | IC50 (MCF7): > 50 µM | IC50 (HeLa): > 50 µM | IC50 (A549): > 50 µM

CC(C(=O)NCc1ccc(-n2[se]c3ccccc3c2=O)cc1)c1cccc(C(=O)c2ccccc2)c1 (stereo not drawn)
IC50 (BGC-823): 11.2 µM | IC50 (SW480): 12.5 µM | IC50 (MCF7): 8.4 µM | IC50 (HeLa): 9.2 µM | IC50 (A549): 13.2 µM | inhibition [1]: 31.3% | Activity (DNA): 85.3 | EC50 [3]: 19.6 µM | Ratio [4]: 0.3

CC1=C(CC(=O)NCCn2[se]c3ccccc3c2=O)c2cc(F)ccc2/C1=C\c1ccc([S+](C)[O-])cc1 (stereo not drawn)
IC50 (BGC-823): 16.6 µM | IC50 (SW480): 10.4 µM | IC50 (MCF7): 14.4 µM | IC50 (HeLa): 11.3 µM | IC50 (A549): 13.3 µM | inhibition [1]: 29% | Activity (DNA): 68.4 | Activity [2]: Active | EC50 [3]: 27 µM | Ratio [4]: 0.3

CC(=O)Oc1ccccc1C(=O)O [ASPIRIN]
IC50 (BGC-823): > 50 µM | IC50 (SW480): > 50 µM | IC50 (MCF7): > 50 µM | IC50 (HeLa): > 50 µM | IC50 (A549): > 50 µM

O=C(NCc1ccc(-n2[se]c3ccccc3c2=O)cc1)c1ccccc1Nc1cccc(C(F)(F)F)c1
IC50 (BGC-823): 8.4 µM | IC50 (SW480): 13.7 µM | IC50 (MCF7): 14.2 µM | IC50 (HeLa): 7.5 µM | IC50 (A549): 12.7 µM | inhibition [1]: 51.5% | Activity (DNA): 56.1 | EC50 [3]: 11.5 µM | Ratio [4]: 0.5

CC(=O)Oc1ccccc1C(=O)NCCn1[se]c2ccccc2c1=O
IC50 (BGC-823): 11.4 µM | IC50 (SW480): 14.2 µM | IC50 (MCF7): 14.5 µM | IC50 (HeLa): 12.7 µM | IC50 (A549): 10.6 µM | inhibition [1]: 41.4% | Activity (DNA): 91.4 | Activity [2]: Active | EC50 [3]: 21.4 µM | Ratio [4]: 0.4

— ChEMBL document CHEMBL5625186, “Synthesis, cytotoxicity, antioxidant activity and molecular modeling of new NSAIDs-EBS derivatives” (Eur J Med Chem, 2023)
